Source: PubChem
STAT3 inh: inhibitors of IL-6 induced STAT3 signaling; U3A cells, IL-6 STAT3-luciferase reporter, luminescence; host cell line lacks STAT1; inhibition, % at 5.5 µM; hit rate 0.89% among 190,000; AID 862;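 active = inhibition above the mean inhibition across all screened compounds plus 3 SD, cut at about 44% in these data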;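 also: 0% = DMSO only wells and 100% = 100 µM nifuroxazide control wells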
APP 5'UTR act: APP 5'UTR luciferase reporter activation; SH-SY5Y APP 5'UTR luciferase reporter, luminescence; zero percent = DMSO vehicle wells; activation, % at 2 µM; hit rate 1% among 190,000;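 active = activation above a set limit, based on mean plus 3 SD of controls, cut at about 140% in these data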
STAT3 activator: activators of IL-6 induced STAT3 signaling. U3A cells, IL-6 STAT3-luciferase reporter, luminescence; 100% = signal with IL-6 EC80 alone. activation (% of control), % at 5.6 µM. hit rate 0.91% among 190,000;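 active = activation above the screen-wide mean of compound activation plus 3 SD, cut at about 130% in these data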;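 also: 0% = background luminescence of wells with medium and substrate only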
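system = STAT3-luciferase reporter U3A cells | reagent = IL-6 stimulus at 33 ng/mL final | timing = 1 h compound pre-exposure, 6 h IL-6 stimulation, 37 °C | measured by = luminescence | evaluation = % activation versus median of IL-6-stimulated wells | control set = IL-6-only wells as 100% reference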
STAT1 act: increases IFN-gamma driven STAT1 reporter signal; NIH 3T3 STAT1-luciferase reporter, luminescence; 100% = IFN-gamma alone, no compound; activation (% of control), % at 5.5 µM; hit rate 2.6% among 200,000; AID 932;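 active = activation above the screen-wide mean activation plus 3 SD, cut at about 130% in these data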;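 also: raw ratio to IFN-gamma control signal so 100% means no change and 0% no light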
NF-kB neuron act: compounds increasing NF-kB expression in human neuronal cells | NF-kB reporter expression; active compounds read high | fold change at 12.5 µM | hit rate 1.6% among 190,000; in the data active = fold change above about 3.3
STAT1 blocker: inhibitors of IFN-gamma induced STAT1 signaling; NIH 3T3 STAT1-luciferase reporter, luminescence; inhibition, % at 5.5 µM; hit rate 0.35% among 200,000; AID 920;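 active = inhibition above a set limit, the mean inhibition across all tested compounds plus 3 SD, cut at about 34% in these data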;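 also: 0% = IFN-gamma with DMSO and 100% = IFN-gamma with 300 µM nifuroxazide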
* = called active by the depositor; . = no result given. This is a sample that favours compounds with a hit; in the whole collection about 4.9% have one here.

SMILES	STAT3 inh	APP 5'UTR act	STAT3 activator	STAT1 act	NF-kB neuron act	STAT1 blocker
Cc1ccc(NC(=O)Cc2cc(C(=O)O)c3ccccc3n2)c(C)c1	6.6	-11.9	98.1	113.5	4.59*	-16.4
COc1ccc2nc(NC(=O)c3cc(C)oc3C)sc2c1	22.7	144.9*	83.4	139.2*	2.46	-41.6
C(=N\Nc1nc2ccccc2[nH]1)/c1ccc2c(c1)OCO2	20.3	148.6*	91.3	140.9*	4.08*	-45.7
COc1cc(/C=N/O)ccc1OCc1ccc(C(=O)O)cc1	110.9*	-81.9	9.1	13.1	3.41*	92.5*
Cc1ccc(-n2c(-c3ccc(Br)cc3)c[n+]3c2CCc2ccc4cccnc4c2-3)cc1	74.6*	-2.6	42.4	65.2	1.5	39.0*
CCOc1ccc2nc(N3CCC(C(=O)N4CCN(C5CCCCC5)CC4)CC3)sc2c1	23.8	12.5	84.4	116.8	1.01	-18.7
Cc1nn(-c2ccc3ccccc3c2)c(=O)c2ccccc12	-22.8	142.4*	124.3	149.2*	3.21	-54.6
Brc1c(CSc2nc3ccccc3o2)nc2ncccn12	1.5	37.1	102.5	133.7*	2.48	-37.1
NC(=O)C[n+]1cccc2ccccc21	-2.8	17.1	111.6	97.0	1.06	-0.2
CCCCCCCCNc1ncnc2ccccc12	88.6*	-19.5	26.3	74.5	0.85	28.2
COc1ccc2nc3sc(C(=O)NCCN4CCc5ccccc5C4)cc3cc2c1	-11.3	-4.5	107.3	128.9*	1.92	-32.5
O=C(/C=C/c1ccccc1)c1ccccn1	1.4	9.9	107.7	116.1	1.2	-17.9
COC(=O)Cc1c(C)c2ccc(OCC(C)=O)c(C)c2oc1=O	-11.6	31.7	112.4	129.7*	1.8	-25.6
O=C(NCCOc1ccccc1)c1cc2ccccc2o1	7.4	95.8	96.1	123.8	4.44*	-25.8
CC/C(O)=C1\C(=O)CC(c2ccccc2)CC1=NC(C)C (stereo not given)	-6.0	-1.3	103.0	94.8	1.07	5.8
CCCC(=O)Nc1ccc2oc(-c3cncc(Br)c3)nc2c1	15.8	127.8	92.1	139.1*	3.4*	-44.5
O=S(=O)(c1ccccc1)c1ncc(C(F)(F)F)cc1Cl	-3.3	-11.9	104.6	86.0	1.07	14.5
Cc1ccc2nc3sc(C(=O)NCc4ccco4)c(N)c3cc2c1	39.7	179.2*	69.6	139.4*	3.66*	-40.1
Clc1ccc(Nc2nc(-c3ccncc3)cs2)cc1	-23.1	2.0	122.7	136.9*	.	-42.0
Cc1ccc(C(C(=O)NCc2ccco2)N(C(=O)Cc2cccs2)c2cccnc2)cc1 (stereo not given)	-8.1	-2.6	112.5	99.7	1.01	0.0
CC(=O)Nc1cccc(C(=O)OCC(=O)c2ccccc2Cl)c1	10.2	29.4	96.0	128.4	2.24	-30.4
COc1ccc(S(=O)(=O)n2nc(OCc3cccs3)cc2N)cc1	.	3.3	.	92.4	1.09	9.7
CCCn1c(O)c(C=Nc2ccccc2)sc1=S	7.6	24.6	95.4	137.7*	1.66	-43.1
CN=CC1=C(O)c2ccccc2C1=O	2.1	-4.6	102.5	106.9	1.16	-7.6
CCc1ccccc1NC(=O)CN(C)C(=O)CSc1nc2cc(Cl)ccc2s1	-1.0	10.4	104.3	101.5	1.08	-1.6
SMILES	STAT3 inh	APP 5'UTR act	STAT3 activator	STAT1 act	NF-kB neuron act	STAT1 blocker
Cc1ccc(C(=O)Nc2ccc3c(c2)ncn3C)cc1	7.4	139.5*	94.7	138.9*	3.49*	-42.2
O=C(NCc1ccco1)c1cc(-c2ccccc2)on1	-1.0	68.2	103.2	131.0*	4.46*	-33.6
Cc1cccc(Cn2c(=O)n(-c3ccc(CC(=O)NCc4ccco4)cc3)c(=O)c3sccc32)c1	13.4	10.6	96.1	112.5	1.23	-13.8
COC(=O)c1ccc(/C=N\N2CCN(Cc3ccc(C)cc3)CC2)cc1	12.5	-2.8	93.7	99.3	1.01	0.8
CCC(=O)Nc1cccc(C(=O)OCC(=O)c2ccccc2Cl)c1	-14.8	10.0	118.2	129.5*	2.17	-32.2
CC(=O)c1c(C)[nH]c(C(=O)Nc2nccs2)c1C	2.2	57.9	106.0	132.9*	2.58	-38.3
COc1ccc(C(=O)OCCc2ccc(O)cc2)cc1	5.8	118.3	92.8	148.5*	6.7*	-53.4
C=CCc1ccc(OCCOCCN(C)C)c(OC)c1	-14.9	1.0	113.5	95.6	1.01	2.5
Cc1ccc(C(=O)Nc2sc3c(c2C#N)CCCCC3)cc1C	-21.1	30.7	121.2	134.3*	1.28	-37.1
Cc1c(Nc2cc(N3CCOCC3)c3nonc3c2[N+](=O)[O-])c(=O)n(-c2ccccc2)n1C	2.1	-4.2	102.2	107.6	1.1	-11.9
CC1CCCN(C(=S)Nc2ccc(Nc3ccccc3)cc2)C1 (stereo not given)	6.9	79.6	97.8	135.8*	1.94	-41.5
Cc1cc2n(n1)C(c1c[nH]c3ccccc13)Nc1ccccc1-2 (stereo not given)	-40.8	-7.3	138.7*	97.3	1.23	3.0
O=C(Nc1ccc2c(c1)OCCO2)c1ccccn1	69.5*	106.8	45.1	55.6	2.59	47.0*
COc1cc(OC)c(NC(=O)c2ccco2)cc1Cl	8.1	12.5	95.9	118.3	0.86	-19.9
CCC(=O)Nc1ccc2c(c1)C(=O)c1ccccc1C2=O	13.5	104.5	93.9	148.4*	4.17*	-53.7
COc1cc(C(=O)/C=C/Nc2ccc(NC(C)=O)cc2)cc(OC)c1OC	3.0	-2.8	97.7	105.3	0.85	-6.0
O=C(Nn1cc(C(=O)Nc2ccccc2F)c2ccccc2c1=O)c1cnccn1	0.4	-12.8	101.7	92.4	1.32	7.4
Cc1cc(=O)n2[nH]c(-c3ccc(C(C)(C)C)cc3)cc2n1	6.7	16.0	92.1	105.6	5.08*	-6.0
C=CCNc1ncnc2c1cnn2-c1ccc(C)cc1C	-6.8	20.6	105.7	105.4	1.06	-4.8
Cc1ccc(NS(=O)(=O)c2cc(C(=O)N(C)C)ccc2C)cc1C	9.6	4.3	99.6	103.7	0.76	-3.8
N/C(=N\OC(=O)c1ccc(Br)cc1)c1ccncc1	12.5	78.1	91.6	142.7*	2.32	-46.0
O=C(Nc1ccc(NC(=O)c2ccccn2)cc1)C(=O)Nc1ccc2c(c1)OCCO2	12.8	-1.7	93.2	116.0	0.95	-15.1
COc1ccccc1CN(C)CC(=O)NC1CCCc2ccccc21 (stereo not given)	2.8	3.1	102.6	97.1	1.42	1.1
CCCc1cc(C(=O)Nc2ccccc2C(=O)OC)no1	-4.0	-9.6	107.8	106.9	1.18	-7.7
Oc1cccc2ccc(/C=C/c3c(F)cccc3Cl)nc12	-19.2	136.4*	120.3	97.0	5.44*	0.0
Cc1ccc(NNS(=O)(=O)c2ccc(C)cc2)cc1	-35.7	17.0	135.4*	97.6	1.07	2.7
